Reference: ChEMBL document CHEMBL1275591, “Cellular pharmacodynamics of the novel biaryloxazolidinone radezolid: studies with infected phagocytic and nonphagocytic cells, using Staphylococcus aureus, Staphylococcus epidermidis, Listeria monocytogenes, and Legionella pneumophila” (Antimicrob Agents Chemother, 2010)
In brackets after ≈: the same amount, converted by molar mass.

Columns and labels:
Staphylococcus aureus [1] = assay: Antimicrobial activity against methicillin-susceptible Staphylococcus aureus ATCC 25923 after 24 hrs; format: functional; settings: ATCC 25923, 24 h
Staphylococcus aureus [2] = assay: Antimicrobial activity against hospital acquired methicillin-resistant Staphylococcus aureus ATCC 33591 after 24 hrs; format: functional; settings: ATCC 33591, 24 h
Staphylococcus aureus [3] = assay: Antimicrobial activity against hospital acquired methicillin-resistant Staphylococcus aureus SA238 after 24 hrs; format: functional; settings: SA238, 24 h
Staphylococcus aureus [4] = assay: Antimicrobial activity against Linezolid resistant hospital acquired methicillin-resistant Staphylococcus aureus SA238L after 24 hrs; format: functional
Staphylococcus aureus [5] = assay: Antimicrobial activity against methicillin-resistant, vancomycin intermediate Staphylococcus aureus NRS52 after 24 hrs; format: functional; settings: NRS52, 24 h
Listeria monocytogenes [6] = assay: Antimicrobial activity against Listeria monocytogenes EGD after 24 hrs; format: functional
Legionella pneumophila [7] = assay: Antimicrobial activity against Legionella pneumophila ATCC 33153 after 48 hrs; format: functional; settings: ATCC 33153, 48 h
Listeria monocytogenes [8] = assay: Antimicrobial activity against Listeria monocytogenes infected in THP1 cells after 24 hrs; format: functional, organism-based; settings: THP-1, 24 h
Outline: (§1)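 Bacteria were phagocytosed by human THP-1 macrophage-like cells, then exposed to a range of drug concentrations for a fixed time: 24 h for S. aureus, S. epidermidis and L. monocytogenes, 48 h for L. pneumophila. Change in CFU versus the initial inoculum was fitted with a sigmoidal curve to give Emin, Emax (relative maximal efficacy), EC50 and static concentration (Cs).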

[9] = test system: Staphylococcus epidermidis; assay: Bacteriostatic activity against Staphylococcus epidermidis infected in THP1 cells after 24 hrs; format: functional, THP-1; outline: as §1
Legionella pneumophila [10] = assay: Bacteriostatic activity against Legionella pneumophila ATCC 33153 infected in THP1 cells after 48hrs; format: functional, THP-1; outline: as §1
Staphylococcus aureus [11] = assay: Antimicrobial activity against linezolid-susceptible Staphylococcus aureus NRS18 infected in THP1 cells assessed as log reduction in bacterial count after 24 hrs; format: functional, THP-1; outline: as §1
Staphylococcus aureus [12] = assay: Antimicrobial activity against linezolid-resistant Staphylococcus aureus SA040L infected in THP1 cells assessed as log reduction in bacterial count after 24 hrs; format: functional, THP-1; outline: as §1
Staphylococcus aureus [13] = assay: Antimicrobial activity against linezolid-susceptible Staphylococcus aureus ATCC 25923 infected in THP1 cells after 24 hrs; format: functional, organism-based; settings: ATCC 25923, THP-1, 24 h; outline: as §1
Staphylococcus aureus [14] = assay: Antimicrobial activity against linezolid-susceptible Staphylococcus aureus NRS384 infected in THP1 cells after 24 hrs; format: functional, organism-based; settings: NRS384, THP-1, 24 h; outline: as §1
Staphylococcus aureus [15] = assay: Antimicrobial activity against linezolid-susceptible Staphylococcus aureus SA040 infected in THP1 cells after 24 hrs; format: functional, organism-based; settings: SA040, THP-1, 24 h; outline: as §1
Staphylococcus aureus [16] = assay: Antimicrobial activity against linezolid-susceptible Staphylococcus aureus SA238 infected in THP1 cells after 24 hrs; format: functional, organism-based; settings: SA238, THP-1, 24 h; outline: as §1
Staphylococcus aureus [17] = assay: Bacteriostatic activity against linezolid-susceptible Staphylococcus aureus ATCC 25923 infected in THP1 cells after 24 hrs; format: functional, THP-1
Outline: (§2)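 Human THP-1 myelomonocytic (macrophage-like) cells infected with S. aureus, then exposed 24 h to a range of antibiotic concentrations. CFU change was measured against the initial inoculum. A sigmoidal dose-response curve was fitted to give Emin, Emax and EC50, and the apparent static concentration (Cs) was taken from the fit.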

Staphylococcus aureus [18] = assay: Bacteriostatic activity against linezolid-susceptible Staphylococcus aureus ATCC 33591 infected in THP1 cells after 24 hrs; format: functional, THP-1; outline: as §2
Staphylococcus aureus [19] = assay: Bacteriostatic activity against linezolid-susceptible Staphylococcus aureus NRS384 infected in THP1 cells after 24 hrs; format: functional, THP-1; outline: as §2
Staphylococcus aureus [20] = assay: Bacteriostatic activity against linezolid-susceptible Staphylococcus aureus NRS18 infected in THP1 cells after 24 hrs; format: functional, THP-1; outline: as §2
Staphylococcus aureus [21] = assay: Bacteriostatic activity against linezolid-resistant Staphylococcus aureus SA238L infected in THP1 cells after 24 hrs; format: functional, THP-1; outline: as §2
Staphylococcus aureus [22] = assay: Antimicrobial activity against linezolid-susceptible Staphylococcus aureus SA238 infected in HUVEC cells assessed as log reduction in bacterial count after 24 hrs; format: functional
Outline: (§3)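 S. aureus was internalized by adherent nonphagocytic cells: Calu-3, HUVEC, keratinocytes on collagen-coated wells, osteoblasts, or rat embryo fibroblasts. Inoculum was 5 × 10^7 to 1 × 10^8 bacteria/ml with 2 h phagocytosis (HUVEC: 2 × 10^6/ml, 1 h). Cells were then exposed to graded drug concentrations for 24 h. CFU change versus the original inoculum was fitted sigmoidally for Emax and Cs.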

Staphylococcus aureus [23] = assay: Antimicrobial activity against linezolid-susceptible Staphylococcus aureus SA238 infected in Calu-3 cells assessed as log reduction in bacterial count after 24 hrs; format: functional; outline: as §3
Staphylococcus aureus [24] = assay: Antimicrobial activity against linezolid-resistant Staphylococcus aureus SA238L infected in human epidermal keratinocytes cells assessed as log reduction in bacterial count after 24 hrs; format: functional; outline: as §3
Staphylococcus aureus [25] = assay: Antimicrobial activity against linezolid-susceptible Staphylococcus aureus SA238 infected in human osteoblasts cells assessed as log reduction in bacterial count after 24 hrs; format: functional; outline: as §3
Staphylococcus aureus [26] = assay: Antimicrobial activity against linezolid-resistant Staphylococcus aureus SA238L infected in human osteoblasts cells assessed as log reduction in bacterial count after 24 hrs; format: functional; outline: as §3
Staphylococcus aureus [27] = assay: Bacteriostatic activity against linezolid-resistant Staphylococcus aureus SA238L infected in human osteoblasts cells after 24 hrs; format: functional
Outline: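 Adherent nonphagocytic cells were infected at 5 × 10^7 to 1 × 10^8 bacteria/ml with 2 h phagocytosis. Cells used: Calu-3 bronchial epithelium grown in uncoated flasks, neonatal foreskin keratinocytes on collagen-coated wells, primary human osteoblasts, and primary rat embryo fibroblasts. Antibiotic was then given over a concentration range for 24 h. Cs came from a sigmoidal fit of CFU change.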

THP-1 [28] = assay: Ratio of drug level for cellular to extracellular region of Staphylococcus aureus infected human THP-1 cells at 4 mg/liter after 2 hrs; format: ADME, cell-based; settings: thp-1, 2 h
Outline: (§4)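 Cells were exposed to [14C]radezolid for 2 or 24 h. Cell-associated drug in lysates was measured by liquid scintillation counting (detection limit 0.003 mg/liter; linear 0.01–0.78 mg/liter). Content was normalised to cell protein (Lowry). It was converted to apparent cellular concentration at 5 μl per mg protein and expressed relative to the extracellular concentration.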

THP-1 [29] = assay: Ratio of drug level for cellular to extracellular region of Staphylococcus aureus infected human THP-1 cells at 4 mg/liter after 24 hrs; format: ADME, cell-based; settings: thp-1, 24 h; outline: as §4
[30] = Ratio of drug level for cellular to extracellular region of Staphylococcus aureus infected human Calu3 cells at 4 mg/liter after 24 hrs; format: ADME, cell-based; settings: calu-3, 24 h; outline: as §4
[31] = Ratio of drug level for cellular to extracellular region of Staphylococcus aureus infected rat fibroblast at 4 mg/liter after 24 hrs; format: ADME, cell-based; outline: as §4
Staphylococcus aureus [32] = assay: Antimicrobial activity against linezolid-susceptible Staphylococcus aureus SA238 infected in THP1 cells at pH 7.4 after 24 hrs; format: functional, organism-based; settings: SA238, THP-1, 24 h
Staphylococcus aureus [33] = assay: Antimicrobial activity against linezolid-susceptible Staphylococcus aureus SA238 infected in THP-1 cells at pH 5.5 after 24 hrs; format: functional, organism-based; settings: SA238, THP-1, 24 h
Staphylococcus aureus [34] = assay: Antimicrobial activity against linezolid-susceptible Staphylococcus aureus SA238 after 24 hrs; format: functional, organism-based; settings: SA238, 24 h
Staphylococcus aureus [35] = assay: Bacteriostatic activity against linezolid-susceptible Staphylococcus aureus SA238 after 24 hrs; format: functional
Outline: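 Extracellular concentration-response in Mueller-Hinton broth over 24 h. Change in CFU was fitted to a sigmoidal function, and the apparent static concentration (Cs) was derived from the fit.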

Staphylococcus aureus [36] = assay: Antimicrobial activity against linezolid-resistant Staphylococcus aureus SA238L infected in THP1 cells assessed as log reduction in bacterial count after 24 hrs; format: functional, THP-1; outline: as §1

CC(=O)NC[C@H]1CN(c2ccc(-c3ccc(CNCc4cnn[nH]4)cc3)c(F)c2)C(=O)O1 [RADEZOLID]
MIC (Staphylococcus aureus [1]): 0.25 mg/L (≈ 0.57 µM) | MIC (Staphylococcus aureus [2]): 0.5 mg/L (≈ 1.14 µM) | MIC (Staphylococcus aureus [3]): 0.5 mg/L (≈ 1.14 µM) | MIC (Staphylococcus aureus [4]): 2 mg/L (≈ 4.56 µM) | MIC (Staphylococcus aureus [5]): 2 mg/L (≈ 4.56 µM) | MIC (Listeria monocytogenes [6]): 0.03 mg/L (≈ 0.0684 µM) | MIC (Legionella pneumophila [7]): 0.5 mg/L (≈ 1.14 µM) | EC50 (Listeria monocytogenes [8]): 0.04 mg/L (≈ 0.0912 µM) | Activity [9]: 0.03 mg/L | Activity (Legionella pneumophila [10]): 0.36 mg/L | log10cfu (Staphylococcus aureus [11]): -1 | log10cfu (Staphylococcus aureus [12]): -0.66 | EC50 (Staphylococcus aureus [13]): 0.24 mg/L (≈ 0.547 µM) | EC50 (Staphylococcus aureus [14]): 0.07 mg/L (≈ 0.16 µM) | EC50 (Staphylococcus aureus [15]): 0.09 mg/L (≈ 0.205 µM) | EC50 (Staphylococcus aureus [16]): 0.16 mg/L (≈ 0.365 µM) | Activity (Staphylococcus aureus [17]): 0.91 mg/L | Activity (Staphylococcus aureus [18]): 0.56 mg/L | Activity (Staphylococcus aureus [19]): 0.32 mg/L | Activity (Staphylococcus aureus [20]): 0.28 mg/L | Activity (Staphylococcus aureus [21]): 0.97 mg/L | log10cfu (Staphylococcus aureus [22]): 0.6 | log10cfu (Staphylococcus aureus [23]): 0.6 | log10cfu (Staphylococcus aureus [24]): 0.6 | log10cfu (Staphylococcus aureus [25]): 0.6 | log10cfu (Staphylococcus aureus [26]): 0.6 | Activity (Staphylococcus aureus [27]): 0.6 mg/L | Ratio (THP-1 [28]): 9.3 | Ratio (THP-1 [29]): 9.8 | Ratio [30]: 8.3 | Ratio [31]: 10.9 | EC50 (Staphylococcus aureus [32]): 0.31 mg/L (≈ 0.707 µM) | EC50 (Staphylococcus aureus [33]): 0.02 mg/L (≈ 0.0456 µM) | EC50 (Staphylococcus aureus [34]): 0.16 mg/L (≈ 0.365 µM) | Activity (Staphylococcus aureus [35]): 0.52 mg/L | log10cfu (Staphylococcus aureus [36]): -0.77
